Assay results: ChEMBL document CHEMBL4834471 (J Med Chem, 2021)
Activity calls are given as the source filed them. No cut-off for these calls is given here.

Assays:
Mus musculus [1] = assay: Antiinflammatory activity BALB/c mouse assessed as restoration of salbutamol-induced adrenergic bronchial relaxation at 10 mg/kg, po administered on day 0 and 7 and measured upto 21 days; type: functional, organism-based; conditions: time day <=21
Mus musculus [2] = assay: Antiinflammatory activity in zymosan-induced CD-1 mouse peritonitis model assessed as reduction in vascular permeability at 10 mg/kg, ip preincubated with compound for 30 mins followed by zymosan addition and measured after 30 mins; type: functional, organism-based; conditions: time 60.0 min
Summary of the method: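 Zymosan peritonitis with compound 10 mg/kg i.p. Vascular permeability assessed at 30 min after zymosan. Exudate LTB4 (ELISA) and peritoneal immune cell infiltration assessed at 4 h. Two-tailed unpaired t-test of log data.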

[3] = biological target: T1, Prostaglandin G/H synthase 1 (Ovis aries) (UniProt P05979); assay: Inhibition of ovine COX-1 assessed as reduction in 12-HHT formation at 10 uM using arachidonic acid as substrate preincubated for 6 mins followed by substrate addition by RPL-HPLC method
T1 sequence (whole entry): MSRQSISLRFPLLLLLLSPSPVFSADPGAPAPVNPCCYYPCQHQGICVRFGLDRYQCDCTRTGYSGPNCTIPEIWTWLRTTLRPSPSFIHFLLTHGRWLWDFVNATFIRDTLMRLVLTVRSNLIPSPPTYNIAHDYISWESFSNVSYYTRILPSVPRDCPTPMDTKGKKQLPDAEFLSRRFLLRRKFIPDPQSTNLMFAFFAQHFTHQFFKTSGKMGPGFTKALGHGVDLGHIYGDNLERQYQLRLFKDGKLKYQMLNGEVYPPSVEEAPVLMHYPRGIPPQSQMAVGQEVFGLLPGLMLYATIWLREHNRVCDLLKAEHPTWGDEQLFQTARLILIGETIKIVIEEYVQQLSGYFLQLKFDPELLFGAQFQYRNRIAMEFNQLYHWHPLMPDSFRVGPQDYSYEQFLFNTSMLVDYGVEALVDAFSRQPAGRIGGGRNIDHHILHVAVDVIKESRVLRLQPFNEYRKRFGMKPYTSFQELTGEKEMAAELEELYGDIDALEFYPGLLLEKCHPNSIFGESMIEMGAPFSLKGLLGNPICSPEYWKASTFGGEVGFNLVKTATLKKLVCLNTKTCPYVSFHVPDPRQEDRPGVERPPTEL

[4] = Drug degradation in mouse at 10 mg/kg, po; type: ADME, organism-based; conditions: in vivo
Summary of the method: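 Mice with acute peritonitis dosed orally at 10 mg/kg; plasma compound and metabolite concentrations measured 90 min after administration from extracted chromatograms; n = 8 mice.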

[5] = biological target: T2, Polyunsaturated fatty acid lipoxygenase ALOX15 (Homo sapiens) (UniProt P16050); assay: Inhibition of 15-LOX in human PMNL assessed as reduction in 15-LOX product formation at 0.03 to 0.2 uM treated with AA and A23187 by RP-HPLC method; type: tissue-based; conditions: dose 0.03-0.2 µM
T2 sequence (whole entry): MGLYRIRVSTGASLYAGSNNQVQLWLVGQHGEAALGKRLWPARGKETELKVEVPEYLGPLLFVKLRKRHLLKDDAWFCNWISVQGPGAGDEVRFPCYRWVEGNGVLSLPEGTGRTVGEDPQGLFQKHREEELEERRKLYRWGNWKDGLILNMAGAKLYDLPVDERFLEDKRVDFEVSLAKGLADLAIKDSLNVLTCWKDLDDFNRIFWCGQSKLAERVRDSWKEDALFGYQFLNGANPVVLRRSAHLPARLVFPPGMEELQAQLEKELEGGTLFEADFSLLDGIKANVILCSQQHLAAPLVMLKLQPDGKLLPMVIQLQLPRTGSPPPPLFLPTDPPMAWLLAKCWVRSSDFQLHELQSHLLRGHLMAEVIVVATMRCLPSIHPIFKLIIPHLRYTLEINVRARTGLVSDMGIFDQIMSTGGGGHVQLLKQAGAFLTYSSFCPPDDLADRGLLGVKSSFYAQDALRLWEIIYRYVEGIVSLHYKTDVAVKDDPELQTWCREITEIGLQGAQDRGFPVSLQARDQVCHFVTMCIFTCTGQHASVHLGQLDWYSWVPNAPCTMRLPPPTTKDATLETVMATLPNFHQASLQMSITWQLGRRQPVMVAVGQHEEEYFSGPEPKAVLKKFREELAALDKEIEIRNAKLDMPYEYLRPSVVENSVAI

[6] = Drug metabolism in human liver-on-chip assessed as compound conjugation with sulfate incubated for 48 hrs by UPLC-MS/MS analysis; type: ADME, tissue-based
Summary of the method: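 Liver-on-chip built from differentiated HepaRG cells (hepatocyte-like and biliary-like) with a HUVEC endothelial layer. Loaded with compound at 1 μM and incubated 48 h; compound and metabolites quantified from extracted chromatograms; n = 3 independent experiments.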

[7] = biological target: Prostaglandin G/H synthase 1 (Homo sapiens) (UniProt P23219); assay: Inhibition of COX-1 in human platelets assessed as reduction in 12-HHT formation at 10 uM using arachidonic acid as substrate preincubated for 5 mins followed by substrate addition and measured after 5 mins by RPL-HPLC method; type: tissue-based; conditions: Platelet, time 10.0 min
Sequence of Prostaglandin G/H synthase 1 (Homo sapiens) (P23219 whole entry): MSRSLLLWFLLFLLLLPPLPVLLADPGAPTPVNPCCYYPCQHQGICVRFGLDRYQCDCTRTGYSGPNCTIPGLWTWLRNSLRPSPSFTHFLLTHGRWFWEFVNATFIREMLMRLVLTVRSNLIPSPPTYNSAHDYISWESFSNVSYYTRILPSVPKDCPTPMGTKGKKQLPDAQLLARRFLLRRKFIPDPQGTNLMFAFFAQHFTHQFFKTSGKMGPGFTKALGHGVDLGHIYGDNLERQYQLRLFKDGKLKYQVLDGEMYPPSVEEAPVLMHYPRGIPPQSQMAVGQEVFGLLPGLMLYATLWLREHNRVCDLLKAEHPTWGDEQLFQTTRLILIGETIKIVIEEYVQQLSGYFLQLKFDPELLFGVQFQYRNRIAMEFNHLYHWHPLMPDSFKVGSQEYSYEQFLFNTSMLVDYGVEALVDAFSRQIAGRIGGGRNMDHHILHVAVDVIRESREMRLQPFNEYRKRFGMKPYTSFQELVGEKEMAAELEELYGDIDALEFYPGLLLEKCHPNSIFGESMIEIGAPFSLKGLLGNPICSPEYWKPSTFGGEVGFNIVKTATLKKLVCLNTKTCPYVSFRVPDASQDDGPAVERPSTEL

[8] = biological target: T2, Polyunsaturated fatty acid lipoxygenase ALOX15 (Homo sapiens); assay: Inhibition of 15-LOX in human PMNL assessed as reduction in 15-LOX product formation at 10 uM treated with AA and A23187 by RP-HPLC method; type: tissue-based
Monocyte [9] = assay: Cytotoxicity against human monocytes assessed as reduction in LDH release at <=1 uM after 2 to 24 hrs by CytoTox96 nonradioactive assay; type: cell-based; conditions: time 2-24 hrs
Summary of the method: (§1)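 Monocytes at 4 × 10^5/mL in monocyte medium treated 2 or 24 h at 37 °C, 5% CO2, with 0.1% DMSO vehicle. LDH release measured by CytoTox 96 kit, with Triton X-100 (0.8%) defining maximum release.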

Monocyte [10] = assay: Cytotoxicity against human monocytes assessed as reduction in LDH release at 1 to 10 uM after 2 to 24 hrs by CytoTox96 nonradioactive assay; type: cell-based; conditions: dose lower 1 µM, time lower 2 hrs, dose upper 10 µM, time upper 24 hrs; summary of the method: as §1
Keratinocyte [11] = assay: Cytotoxicity against human Keratinocytes assessed as reduction in cell viability at 10 to 100 uM after 24 hrs by MTT assay; type: cell-based; conditions: dose 10-100 µM
Keratinocyte [12] = assay: Antiinflammatory activity in cytokine cocktail-induced reconstructed human epidermis model assessed as decrease in pH at 5 to 25 uM after 4 days; type: functional, cell-based; conditions: dose 5-25 µM, time 4.0 day
Summary of the method: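 Reconstructed human epidermis exposed to compound and stressed with a cytokine cocktail for 4 days. Readouts: IL-8 in growth medium, H&E morphology, transepidermal water loss, stratum corneum permeability to Lucifer yellow with DAPI nuclear stain, and surface pH. n = 2–3 independent experiments.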

[13] = Drug concentration in plasma of CD-1 mouse at 30 mg/kg, po after 30 mins; type: ADME, organism-based
Summary of the method: (§2)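 Oral dosing at 30 mg/kg in zymosan peritonitis; mice killed 30 min after zymosan injection. Compound concentrations measured in plasma and in peritoneal exudate.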

[14] = Antioxidant activity assessed as DPPH radical scavenging activity at 0.1 to 10 uM incubated for 30 mins by microplate reader based assay; type: functional; conditions: dose 0.1-10 µM
Summary of the method: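 Compound incubated with DPPH (50 mM, as printed) in ethanol for 30 min, then absorbance read at 520 nm. Ascorbic acid at 25 μM used as positive control; n = 4 independent experiments.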

[15] = Drug concentration in peritoneal exudate of CD-1 mouse at 30 mg/kg, po after 30 mins; type: ADME, organism-based, Peritoneal fluid; conditions: read-out: Ct; summary of the method: as §2

- inhibition [3]: inactive
- Stabilty [4]: Stable
- inhibition [5]: inactive
- Drug metabolism [6]: Metabolite_Detected
- inhibition [7]: inactive
- inhibition [8]: inactive
- concentration at 0.5 h [13]: 20 nM
- concentration at 0.5 h [15]: 0.5 nM
Compound: C/C(=C\CC/C(C)=C/CC[C@]1(C)CCc2c(C)c(O)c(C)c(C)c2O1)CCC=C(CO)CO
- Activity (Mus musculus [1]): Active
- Activity (Mus musculus [2]): Active
- Activity (Monocyte [9]): Non-Toxic
- Activity (Monocyte [10]): Toxic
- Activity (Keratinocyte [11]): Non-Toxic
- Activity (Keratinocyte [12]): Active
- Activity [14]: inactive
